# Data published in ChEMBL document CHEMBL4311980, “Discovery of 2-isoxazol-3-yl-acetamide analogues as heat shock protein 90 (HSP90) inhibitors with significant anti-HIV activity” (Eur J Med Chem, 2019).
# Calls of active or inactive are those of the source. No cut-off for these calls is given here.
# What was measured:
# [1] = Cytotoxicity against human TZM-bl cells assessed as maximum non-cytotoxic concentration after 48 hrs by MTT assay; assay type: cell-based; conditions: read-out: MNCC
# Outline: (§1)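 Cells were seeded at 25,000/well in complete medium with compound at different concentrations, with untreated and DMSO controls, and incubated 48 h. MTT (5 mg/mL stock) was added for 4 h at 37 °C in the dark. Formazan was dissolved in isopropanol and A570 read. CC50 and highest non-cytotoxic concentration were derived from this assay.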
# [2] = system: Human immunodeficiency virus 1; experiment: Antiviral activity against HIV1 NL4-3 infected in human TZM-bl cells assessed as reduction in viral replication at 100 nM measured at 48 hrs post-infection by steady-glo reporter gene assay relative to control; assay type: functional; conditions: Human immunodeficiency virus 1, NL4-3, TZM-bl
# Outline: (§2)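 TZM-bl cells (0.15×10^6/well) were infected with 0.5 MOI HIV-1 NL4-3 12 h after seeding and treated at the highest non-cytotoxic concentration, which was set by MTT assay. At 48 h post-infection, cells were lysed and mixed 1:1 with Steady-Glo substrate, and luminescence was read.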
# [3] = system: Human immunodeficiency virus 1; experiment: Antiviral activity against HIV-1 NL4-3 infected in human TZM-bl cells assessed as reduction in viral replication at 1000 nM measured at 48 hrs post-infection by steady-glo reporter gene assay relative to control; assay type: functional; conditions: Human immunodeficiency virus 1, NL4-3, TZM-bl; outline: as §2
# [4] = Therapeutic index, ratio of CC50 for human CEM-GFP cells to IC50 for antiviral activity against HIV-1 NL4-3 infected in human CEM-GFP cells; assay type: toxicity, cell-based; conditions: read-out: Ratio CC50/IC50
# Outline: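 IC50 was determined from p24 ELISA 72 h after 0.5 MOI HIV-1 NL4-3 infection with compound at different concentrations. Therapeutic index = CC50/IC50.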
# [5] = Cytotoxicity against human CEM-GFP cells assessed as reduction in cell viability after 48 hrs by MTT assay; assay type: cell-based; outline: as §1
# [6] = system: Human immunodeficiency virus 1; experiment: Antiviral activity against HIV-1 NL4-3 infected in human CEM-GFP cells assessed as suppression of viral replication by measuring reduction in p24 level measured at 72 hrs post-infection by ELISA; assay type: functional, organism-based; conditions: Human immunodeficiency virus 1, NL4-3, CEM-GFP
# Outline: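 Cells were incubated with 0.5 MOI virus in the presence of polybrene at 37 °C for 4 h with intermittent mixing, then washed and plated in complete RPMI-1640. Compound added at different concentrations, with untreated and DMSO controls. PBMC were PHA-activated. Supernatant p24 measured by capture ELISA (A450) at 72 h. % inhibition calculated relative to untreated cells.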
# [7] = target: Human immunodeficiency virus type 1 reverse transcriptase (Human immunodeficiency virus 1) (UniProt Q72547); conditions: 500 nM
smiles,measurement,setting,value
Cc1cccc(NC(=O)Cc2cc(-c3ccccc3)on2)c1,MNTC at 48 h,[1],100 nM
same,inhibition at 0.1 µM,[2],33.3%
Cc1ccccc1NC(=O)Cc1cc(-c2ccccc2)on1,MNTC at 48 h,[1],1000 nM
same,inhibition at 1 µM,[3],23.5%
Cc1ccc(NC(=O)Cc2cc(-c3ccccc3)on2)cc1,MNTC at 48 h,[1],1000 nM
same,selectivity ratio,[4],507
same,inhibition at 1 µM,[3],98.4%
same,CC50 at 48 h,[5],44 µM
same,IC50,[6],0.0868 µM
Cc1cn([C@H]2C[C@H](N=[N+]=[N-])[C@@H](CO)O2)c(=O)[nH]c1=O [ZIDOVUDINE],selectivity ratio,[4],1090
same,CC50 at 48 h,[5],13.9 µM
same,IC50,[6],0.0127 µM
O=C(Cc1cc(-c2ccccc2)on1)Nc1ccc(Cl)cc1,MNTC at 48 h,[1],100 nM
same,inhibition at 0.1 µM,[2],49%
CCCNC(=O)Cc1cc(-c2ccccc2)on1,MNTC at 48 h,[1],100 nM
same,inhibition at 0.1 µM,[2],60.9%
COc1ccc(NC(=O)Cc2cc(-c3ccccc3)on2)cc1,MNTC at 48 h,[1],1000 nM
same,inhibition at 1 µM,[3],59.6%
CCNC(=O)c1noc(-c2cc(C(C)C)c(O)cc2O)c1-c1ccc(CN2CCOCC2)cc1 [LUMINESPIB],MNTC at 48 h,[1],1000 nM
same,selectivity ratio,[4],470
same,inhibition at 1 µM,[3],88.3%
same,CC50 at 48 h,[5],31.1 µM
same,IC50,[6],0.0663 µM
Cc1ccnc2c1NC(=O)c1cccnc1N2C1CC1,inhibition,[7],Active
